Assay results from ChEMBL document CHEMBL2074537, “Interaction of 31 beta-lactam antibiotics with the H+/peptide symporter PEPT2: analysis of affinity constants and comparison with PEPT1” (Eur J Pharm Biopharm, 2005).
pKi: −log10 of the molar value. Values joined by “and” are separate entries in the source; they are usually repeats but may differ in a detail not shown here. Equal values may be shown once.

Key:
[1] = target: T1, Solute carrier family 15 member 2 (Rattus norvegicus, UniProt Q63424); assay: TP_TRANSPORTER: inhibition of Gly-Sar uptake (pH6.0) in SKPT cells; assay type: functional, cell-based
T1 sequence (Q63424 whole entry): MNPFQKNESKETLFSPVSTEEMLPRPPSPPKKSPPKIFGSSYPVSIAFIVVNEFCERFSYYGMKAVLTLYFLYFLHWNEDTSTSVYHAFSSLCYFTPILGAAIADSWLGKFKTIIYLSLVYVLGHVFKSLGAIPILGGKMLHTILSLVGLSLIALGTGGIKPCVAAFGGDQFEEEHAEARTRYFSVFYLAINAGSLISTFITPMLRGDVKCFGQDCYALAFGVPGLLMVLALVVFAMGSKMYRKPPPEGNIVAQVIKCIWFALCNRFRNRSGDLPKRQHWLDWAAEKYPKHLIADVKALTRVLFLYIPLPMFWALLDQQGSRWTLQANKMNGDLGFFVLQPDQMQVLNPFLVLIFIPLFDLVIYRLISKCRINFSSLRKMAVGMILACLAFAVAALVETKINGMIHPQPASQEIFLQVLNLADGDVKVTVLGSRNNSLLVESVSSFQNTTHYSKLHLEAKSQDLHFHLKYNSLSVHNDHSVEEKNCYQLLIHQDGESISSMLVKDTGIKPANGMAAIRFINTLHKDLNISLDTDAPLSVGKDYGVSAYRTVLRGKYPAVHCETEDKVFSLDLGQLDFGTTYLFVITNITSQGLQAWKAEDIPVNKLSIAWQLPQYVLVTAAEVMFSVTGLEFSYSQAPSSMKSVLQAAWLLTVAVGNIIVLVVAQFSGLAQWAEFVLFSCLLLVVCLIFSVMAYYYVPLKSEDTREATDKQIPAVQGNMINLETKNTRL
Summary of the method: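 Rat SKPT renal proximal tubule cells were seeded and used 4 days later. Cells were given ice-cold washes, lysed and counted by scintillation, with protein by Bradford. Non-saturable uptake was taken with 10 mM Gly-Sar.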

[2] = target: T2, Solute carrier family 15 member 1 (Homo sapiens, UniProt P46059); assay: TP_TRANSPORTER: inhibition of Gly-Sar uptake (pH6.0) in Caco-2 cells; assay type: functional, cell-based
T2 sequence (P46059 whole entry): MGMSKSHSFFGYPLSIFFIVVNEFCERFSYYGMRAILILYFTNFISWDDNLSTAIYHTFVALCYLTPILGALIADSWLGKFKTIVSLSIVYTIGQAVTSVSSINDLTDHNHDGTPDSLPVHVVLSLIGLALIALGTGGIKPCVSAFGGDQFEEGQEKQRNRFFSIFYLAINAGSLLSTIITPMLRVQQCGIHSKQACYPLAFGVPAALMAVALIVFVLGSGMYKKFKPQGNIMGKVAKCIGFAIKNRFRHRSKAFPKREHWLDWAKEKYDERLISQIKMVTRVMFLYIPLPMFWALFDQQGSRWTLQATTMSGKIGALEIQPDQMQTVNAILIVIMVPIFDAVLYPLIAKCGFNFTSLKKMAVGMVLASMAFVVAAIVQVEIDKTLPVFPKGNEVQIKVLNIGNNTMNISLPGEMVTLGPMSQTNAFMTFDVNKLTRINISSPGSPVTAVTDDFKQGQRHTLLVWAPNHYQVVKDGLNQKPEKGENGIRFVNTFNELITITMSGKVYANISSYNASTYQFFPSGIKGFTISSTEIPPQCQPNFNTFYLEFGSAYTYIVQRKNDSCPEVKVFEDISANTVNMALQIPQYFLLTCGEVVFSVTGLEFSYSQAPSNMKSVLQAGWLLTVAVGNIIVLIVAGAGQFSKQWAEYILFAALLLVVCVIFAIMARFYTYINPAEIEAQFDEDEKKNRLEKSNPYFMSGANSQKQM

SMILES	pKi [1]	pKi [2]
CC1(C)S[C@@H]2[C@H](N)C(=O)N2[C@H]1C(=O)O	1.72	< 1.52
CC(=O)OCC1=C(C(=O)O)N2C(=O)[C@@H](N)[C@H]2SC1	2.31	< 2.00
CO/N=C(\C(=O)N[C@@H]1C(=O)N2C(C(=O)[O-])=C(C[N+]3(C)CCCC3)CS[C@H]12)c1csc(N)n1	1.94	< 1.52
CC1(C)S[C@@H]2[C@H](NC(=O)[C@H](N)c3ccc(O)cc3)C(=O)N2[C@H]1C(=O)O [AMOXICILLIN]	3.37	< 2.00
N[C@@H](C(=O)N[C@@H]1C(=O)N2C(C(=O)O)=C(Cl)CS[C@H]12)c1ccccc1 [CEFACLOR ANHYDROUS]	–	< 2.00
CC1=C(C(=O)O)N2C(=O)[C@@H](NC(=O)[C@H](N)c3ccc(O)cc3)[C@H]2SC1 [CEFADROXIL]	–	2.14
Cn1nnnc1SCC1=C(C(=O)O)N2C(=O)[C@@H](NC(=O)[C@H](O)c3ccccc3)[C@H]2SC1 [CEFAMANDOLE]	2.55	2.09
C=CC1=C(C(=O)O)N2C(=O)[C@@H](NC(=O)/C(=N\OCC(=O)O)c3csc(N)n3)[C@H]2SC1 [CEFIXIME]	2.59	1.92
CO[C@@]1(NC(=O)CSCC#N)C(=O)N2C(C(=O)O)=C(CSc3nnnn3C)CS[C@@H]21 [CEFMETAZOLE]	2.37	1.55
CO/N=C(\C(=O)N[C@@H]1C(=O)N2C(C(=O)O)=C(CSc3nc(C)c(CC(=O)O)s3)CS[C@H]12)c1csc(N)n1 [CEFODIZIME]	2.05	1.66
CO/N=C(\C(=O)N[C@@H]1C(=O)N2C(C(=O)O)=C(COC(C)=O)CS[C@H]12)c1csc(N)n1 [CEFOTAXIME]	1.70	< 1.52
CO/N=C(\C(=O)N[C@@H]1C(=O)N2C(C(=O)[O-])=C(C[n+]3cccc4c3CCC4)CS[C@H]12)c1csc(N)n1 [CEFPIROME]	2.02	< 1.52
NC(=O)c1cc[n+](CC2=C(C(=O)O)N3C(=O)[C@@H](NC(=O)[C@@H](c4ccccc4)S(=O)(=O)[O-])[C@H]3SC2)cc1 [CEFSULODIN]	< 1.52	< 1.52
CC(C)(O/N=C(\C(=O)N[C@@H]1C(=O)N2C(C(=O)[O-])=C(C[n+]3ccccc3)CS[C@H]12)c1csc(N)n1)C(=O)O [CEFTAZIDIME]	< 2.00	< 2.00
Nc1nc(/C(=C/CC(=O)O)C(=O)N[C@@H]2C(=O)N3C(C(=O)O)=CCS[C@H]23)cs1 [CEFTIBUTEN]	3.55	3.47
CO/N=C(\C(=O)N[C@@H]1C(=O)N2C(C(=O)O)=C(CSc3nc(=O)c(=O)[nH]n3C)CS[C@H]12)c1csc(N)n1 [CEFTRIAXONE]	< 1.70	< 1.52
CO/N=C(\C(=O)N[C@@H]1C(=O)N2C(C(=O)O)=C(COC(N)=O)CS[C@H]12)c1ccco1 [CEFUROXIME]	< 5.52 and 1.90	< 2.30 and 1.59
CC1=C(C(=O)O)N2C(=O)[C@@H](NC(=O)[C@H](N)c3ccccc3)[C@H]2SC1 [CEPHALEXIN ANHYDROUS]	4.12	–
O=C(Cc1cccs1)N[C@@H]1C(=O)N2C(C(=O)[O-])=C(C[n+]3ccccc3)CS[C@H]12 [CEPHALORIDINE]	2.07	< 1.52
CC(=O)OCC1=C(C(=O)O)N2C(=O)[C@@H](NC(=O)Cc3cccs3)[C@H]2SC1 [CEPHALOTHIN]	2.08	< 2.00
CC(=O)OCC1=C(C(=O)O)N2C(=O)[C@@H](NC(=O)CSc3ccncc3)[C@H]2SC1 [CEPHAPIRIN]	< 2.00	< 2.00
CC1=C(C(=O)O)N2C(=O)[C@@H](NC(=O)[C@H](N)C3=CCC=CC3)[C@H]2SC1 [CEPHRADINE]	4.19	2.01
Cc1onc(-c2ccccc2Cl)c1C(=O)N[C@@H]1C(=O)N2[C@@H]1SC(C)(C)[C@@H]2C(=O)O [CLOXACILLIN]	3.02	2.52
CC1(C)S[C@@H]2[C@H](NC(=O)C3(N)CCCCC3)C(=O)N2[C@H]1C(=O)O [CYCLACILLIN]	4.36	3.30
Cc1onc(-c2c(Cl)cccc2Cl)c1C(=O)N[C@@H]1C(=O)N2[C@@H]1SC(C)(C)[C@@H]2C(=O)O [DICLOXACILLIN]	3.38	2.14
C=N[C@@H](C(=O)N[C@@H]1C(=O)N2[C@@H]1SC(C)(C)[C@@H]2C(=O)O)c1ccccc1 [METAMPICILLIN]	3.14	1.90
CO[C@@]1(NC(=O)C(C(=O)O)c2ccc(O)cc2)C(=O)N2C(C(=O)O)=C(CSc3nnnn3C)CO[C@@H]21 (some centres undefined) [MOXALACTAM]	4.06	1.91
Cc1onc(-c2ccccc2)c1C(=O)N[C@@H]1C(=O)N2[C@@H]1SC(C)(C)[C@@H]2C(=O)O [OXACILLIN]	2.48	1.92
CC1(C)S[C@@H]2[C@H](NC(=O)Cc3ccccc3)C(=O)N2[C@H]1C(=O)O [PENICILLIN G]	–	< 1.52
